Paper PMC9828401 (Acta Biochimica et Biophysica Sinica, 2022)
“Also recorded” adds a separate entry of the source. Like-named read-outs stand apart in the source and are kept apart here. Ends that are not written are not given here.

Experiments:
[1] = system: RGC-5 cells; assay: TUNEL assay, MPP-treated RGC-5 cells; format: cell-based, mouse; settings: 8 mM MPP; for TUNEL signal (MPP-induced apoptosis): pre-treatment with 10 μM peptide
[2] = system: RGC-5 cells; assay: MTT cell viability assay, MPP-treated RGC-5 PD cell model; format: cell-based, mouse; settings: for protection against decrease of cell viability induced by MPP: 0.1–100 μM, 2 h before 8 mM MPP
How it was run: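 RGC-5 cells were seeded at 4×10⁴ per well and pretreated with test compound (0.1–100 μM) for 2 h before 8 mM MPP. After 24 h, MTT (0.5 mg/mL) was added for 4 h and formazan was dissolved in isopropanol. Readout was OD₅₇₀, expressed as % of cells without MPP. At least four parallel replicates, repeated three times.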

[3] = system: PAC1-R; settings: cited from earlier work
[4] = system: PAC1-EC1; settings: PAC1-EC1 pre-saturated with PACAP(28–38); previous study; ref [19]; cited from earlier work
[5] = system: PACAP; assay: PACAP level determined by ELISA in RGC-5 cells; format: cell-based, mouse; settings: for positive effect on PACAP expression level: over 10 μM
[6] = system: PAC1-R; settings: cited from earlier work; remark: listed apart in the source
[7] = system: PAC1-R promoter; assay: PAC1-R promoter activity assay; format: cell-based, mouse; settings: RGC-5
[8] = system: PAC1R-eGFP; assay: Confocal microscopy of nuclear translocation of PAC1R-eGFP in PAC1R-CHO cells; format: cell-based, mouse; settings: 1 μM, 15 min, vs control cells
How it was run: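 CHO-K1 cells (DMEM, 10% FBS, 37°C, 5% CO₂) stably transfected with C-terminally eGFP-tagged wild-type or Cys25Ala PAC1-R, selected with G418 (0.8–1 mg/mL) and cloned by limiting dilution; at least three matched clones were used. Cells were exposed to 1 μM test compound for 15 min, then imaged by confocal microscopy (ex 488/em 545 nm). Translocation was taken as nuclear/whole-cell fluorescence, with ≥3 replicates repeated three times.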

[9] = system: M-PAC1R(Cys25/Ala25)-eGFP; assay: Confocal microscopy of nuclear translocation of M-PAC1R; format: cell-based, mouse; settings: 1 μM, 15 min
How it was run: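 CHO-K1 cells stably expressing C-terminally eGFP-tagged PAC1-R Cys25/Ala25 mutant, from lipofection, G418 (0.8–1 mg/mL) selection and limiting-dilution cloning; at least three clones with similar receptor levels run in parallel. Cells grown in 10% FBS medium at 37°C, 5% CO₂. Exposed to 1 μM test compound or none for 15 min; eGFP imaged by confocal microscopy (ex 488 nm, em 545 nm). ≥3 replicates, repeated three times.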

[10] = system: PAC1-R promoter sequence (−2019 bp to −1739 bp); assay: ChIP-PCR, PAC1-R promoter sequence, RGC-5 cells; format: cell-based, mouse; settings: RGC-5, 1 μM, 15 min; antibody to PAC1-R C-terminus; 280 bp product
[11] = ref [20], [21]; cited from earlier work
[12] = system: PACAP promoter sequence (−858 bp to −536 bp); assay: ChIP-PCR, PACAP promoter sequence, RGC-5 cells; format: cell-based, mouse; settings: RGC-5, 1 μM, 15 min; antibody to PAC1-R C-terminus; 320 bp product
[13] = system: PAC1-R; assay: Western blot of PAC1-R in RGC-5 cells; format: cell-based, mouse; settings: for PAC1-R expression by Western blot: 0.1 μM to 100 μM
How it was run: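 RGC-5 cells (F12, 10% FBS) were treated for 30 min with test compound (0.01–100 μM), with or without 50 μM 2-bromopalmitate; controls received serum-free medium. Blots were run by SDS-PAGE/PVDF, probed with rabbit anti-PAC1-R (C-terminal aa 506–525) and anti-β-actin, and detected with HRP-ECL.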

[14] = system: PACAP promoter; assay: PACAP promoter activity assay; format: cell-based, mouse; settings: RGC-5; for positive effect on PACAP’s promoter activity: over 10 μM
[15] = system: PAC1-R in RGC-5 cells; format: cell-based, mouse; settings: 15 min; for PAC1-R level in RGC-5 cells (immunofluorescence) / nuclear translocation of PAC1-R in RGC-5 cells: 1 μM
[16] = ref [10]; cited from earlier work
[17] = system: PAC1-R; settings: cited from earlier work; remark: listed apart in the source
[18] = molecular target: T1, recombinant PAC1-EC1 protein; assay: ITC
T1 chain: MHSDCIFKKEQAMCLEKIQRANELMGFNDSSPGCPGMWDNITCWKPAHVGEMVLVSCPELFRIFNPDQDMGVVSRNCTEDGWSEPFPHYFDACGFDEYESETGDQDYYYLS

[19] = RGC-5, 50 μM 2-bromopalmitate with 1 μM peptide

C[n+]1ccc(-c2ccccc2)cc1 [MPP, 1-methyl-4-phenylpyridinium, reference compound]
number of TUNEL-positive cells ([1]; 24 h): increased the number of TUNEL-positive cells
apoptosis in RGC-5 cells ([2]; 8 mM MPP, MTT assay): significant apoptosis
cells remaining viable after MPP ([2]; RGC-5, 8 mM MPP, 24 h, MTT, % of cells without MPP): about 31%

PACAP(6-38): PAC1-R antagonist (FTDSYSRYRKQMAVKKYLAAVLGKRYKQRVKNK; ends and bridges not checked; UniProt P18509 137-169, looked up, fragment)
antagonism of PAC1-R ([3]; ref [15]): full antagonist

GRKKRRQRRRP [TAT]
binding signal from titration of TAT [4]: no binding signal is detected
expression level of PACAP (ELISA) ([5]; 0.1 μM–10 μM, 30 min): significantly increase; also recorded: increased
positive effect on PACAP expression level [5]: decreased
binding to allosteric regulatory site ([6]; ref [19]): binds to the same allosteric regulatory site mainly through charge interaction
promoter activity of PAC1-R ([7]; 0.1 μM–1 μM, 15 min): significantly enhanced
nuclear translocation of PAC1R-eGFP [8]: significantly detected
nuclear translocation of M-PAC1-R (Cys25/Ala25) [9]: significantly weaker than that of the wild-type PAC1-R; also recorded: can not induce significant trafficking or aggregation
ChIP-PCR band for PAC1-R promoter sequence [10]: positive band
cytoprotective activities [11]: significant cytoprotective activities
TUNEL signal (MPP-induced apoptosis) ([1]; 24 h): significantly reduced
ChIP-PCR band for PACAP promoter sequence [12]: positive band
protection against decrease of cell viability induced by MPP ([2]; RGC-5, 24 h, MTT): significantly blocked
PAC1-R expression by Western blot ([13]; 30 min): increased positively with the concentrations
PAC1-R truncated form (about 35 kDa) ([13]; Western blot, 30 min): induced
promoter activity of PACAP ([14]; 0.01 μM–10 μM, 15 min): significantly enhanced
promoter activity of PACAP ([14]; 0.1 μM–10 μM, 15 min): increased
positive effect on PACAP’s promoter activity [14]: decreased
PAC1-R level in RGC-5 cells (immunofluorescence) [15]: increase the PAC1-R level
nuclear translocation of PAC1-R in RGC-5 cells [15]: induce significant nuclear translocation of PAC1-R

pituitary adenylate cyclase-activating polypeptide (HSDGIFTDSYSRYRKQMAVKKYLAAVLGKRYKQRVKNK; ends and bridges not checked; UniProt P18509 132-169, looked up) [PACAP]
therapeutic effect mediated by PAC1-R [16]: significant therapeutic effect

PACAP38: form of PACAP, ligand of PAC1-R (HSDGIFTDSYSRYRKQMAVKKYLAAVLGKRYKQRVKNK; ends and bridges not checked; UniProt P18509 132-169, looked up)
activation of PAC1-R ([3]; compared with PACAP27, ref [2]): significantly more complete and effective activity than PACAP27
PAC1-R’s own expression ([17]; ref [22], [23]): up-regulate PAC1-R’s own expression
nuclear translocation of PAC1-R ([17]; ref [22], [23]): induce the nuclear translocation of PAC1-R

GKRYKQRVKNK [PACAP(28-38)]
expression level of PACAP (ELISA) ([5]; 0.01 μM–10 μM, 30 min): significantly increase
expression level of PACAP (ELISA) ([5]; 0.1 μM–10 μM, 30 min): increased
positive effect on PACAP expression level [5]: decreased
binding to allosteric regulatory site ([6]; ref [16], [17]): binds to the allosteric regulatory site through both conformational and charge interaction
promoter activity of PAC1-R ([7]; 0.1 μM–1 μM, 15 min): significantly enhanced
promoter activity of PAC1-R ([7]; 0.1–100 μM, 15 min (legend of Figure 3B), *P<0.01 vs 0 μM): significantly enhanced
nuclear translocation of PAC1R-eGFP [8]: significantly detected
nuclear translocation of M-PAC1-R (Cys25/Ala25) [9]: significantly weaker than that of the wild-type PAC1-R; also recorded: can not induce significant trafficking or aggregation
ChIP-PCR band for PAC1-R promoter sequence [10]: positive band
cytoprotective activities [11]: significant cytoprotective activities
TUNEL signal (MPP-induced apoptosis) ([1]; 24 h): significantly reduced
ChIP-PCR band for PACAP promoter sequence [12]: positive band
protection against decrease of cell viability induced by MPP ([2]; RGC-5, 24 h, MTT): significantly blocked
PAC1-R expression by Western blot ([13]; 30 min): increased positively with the concentrations
PAC1-R truncated form (about 35 kDa) ([13]; Western blot, 30 min): induced
promoter activity of PACAP ([14]; 0.1 μM–10 μM, 15 min): significantly enhanced; also recorded: increased
positive effect on PACAP’s promoter activity [14]: decreased
PAC1-R level in RGC-5 cells (immunofluorescence) [15]: increase the PAC1-R level
nuclear translocation of PAC1-R in RGC-5 cells [15]: induce significant nuclear translocation of PAC1-R

CCCCCCCCCCCCCCC(Br)C(=O)O (stereo not drawn) [2-bromopalmitate, reference compound]
inhibition of PACAP(28-38)- or TAT-induced PACAP expression ([5]; 50 μM 2-bromopalmitate, 30 min, ELISA): inhibited
inhibition of PACAP(28-38)- or TAT-induced PAC1-R promoter activity ([7]; 50 μM 2-bromopalmitate, 15 min): significantly inhibited
inhibition of anti-apoptotic activities of PACAP(28-38) and TAT ([1]; 50 μM 2-bromopalmitate, TUNEL): significantly inhibited
inhibition of oxidative stress-induced nuclear translocation and increase of PAC1-R expression ([17]; ref [23]): can inhibit
truncated forms of PAC1-R with molecular weight smaller than 35 kDa ([13]; 50 μM 2-bromopalmitate with PACAP(28-38) or TAT, Western blot): decrease
inhibition of PACAP(28-38)- or TAT-induced PAC1-R expression ([13]; 50 μM 2-bromopalmitate, 30 min, Western blot): inhibited
inhibition of PACAP(28-38)- or TAT-induced PACAP promoter activity ([14]; 50 μM 2-bromopalmitate, 15 min): significantly inhibited
inhibition of nuclear translocation of PAC1-R induced by PACAP(28-38) or TAT [15, 19]: effectively inhibited
inhibition of up-regulation of PAC1-R induced by PACAP(28-38) or TAT [15, 19]: effectively inhibited

GKRYKQRVKNK (ends and bridges not checked) [PACAP(28-38)]
Ka [18]: 635000 M⁻¹

GRKKRRQRRRP [TAT]
Ka [18]: 503000 M⁻¹
